# Cav3 T inh – Cav3.2 calcium influx blockers – cell-based, Fluo-4 calcium fluorescence, FDSS, MLSMR library, primary screen; actives 4% (n = 100,000); B-score at 10 µM; AID 449739, 2010; Cav3.2-expressing cells; stronger effect = lower value; Voltage-dependent T-type calcium channel subunit alpha-1H (Homo sapiens), O95180;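 active means single-dose well whose peak fluorescence ratio is a statistical outlier from its plate by either plate-standardised score or position-corrected B-score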
# PostGolgi yeast – phenotypic screen on post-Golgi transport, primary screen; post-Golgi transport phenotypic cell assay; inhibition, % at 10 µM; actives 0.9% (n = 98,000); AID 739, 2007;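 further: yeast cells grown in 1536-well plates; yeast grown about 18 h at 30C before absorbance read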
# PTK2B oligo ant – antagonists of Pyk2 self-association, primary screen, Q293 cells, FERM NanoBiT luminescence, HTS; stronger effect = lower value; actives 0.83% (n = 99,000); z-score (the deposit names both 25 µM and 10 µM); AID 1347419, 2020;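 active means Z-score of -3 or lower, scaled per plate to the spread of control and sample wells; inactive means z-score above -3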;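 further: negative z-score means lost luminescence so less FERM oligomerization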
# Target sequence (Q14289 whole entry, looked up): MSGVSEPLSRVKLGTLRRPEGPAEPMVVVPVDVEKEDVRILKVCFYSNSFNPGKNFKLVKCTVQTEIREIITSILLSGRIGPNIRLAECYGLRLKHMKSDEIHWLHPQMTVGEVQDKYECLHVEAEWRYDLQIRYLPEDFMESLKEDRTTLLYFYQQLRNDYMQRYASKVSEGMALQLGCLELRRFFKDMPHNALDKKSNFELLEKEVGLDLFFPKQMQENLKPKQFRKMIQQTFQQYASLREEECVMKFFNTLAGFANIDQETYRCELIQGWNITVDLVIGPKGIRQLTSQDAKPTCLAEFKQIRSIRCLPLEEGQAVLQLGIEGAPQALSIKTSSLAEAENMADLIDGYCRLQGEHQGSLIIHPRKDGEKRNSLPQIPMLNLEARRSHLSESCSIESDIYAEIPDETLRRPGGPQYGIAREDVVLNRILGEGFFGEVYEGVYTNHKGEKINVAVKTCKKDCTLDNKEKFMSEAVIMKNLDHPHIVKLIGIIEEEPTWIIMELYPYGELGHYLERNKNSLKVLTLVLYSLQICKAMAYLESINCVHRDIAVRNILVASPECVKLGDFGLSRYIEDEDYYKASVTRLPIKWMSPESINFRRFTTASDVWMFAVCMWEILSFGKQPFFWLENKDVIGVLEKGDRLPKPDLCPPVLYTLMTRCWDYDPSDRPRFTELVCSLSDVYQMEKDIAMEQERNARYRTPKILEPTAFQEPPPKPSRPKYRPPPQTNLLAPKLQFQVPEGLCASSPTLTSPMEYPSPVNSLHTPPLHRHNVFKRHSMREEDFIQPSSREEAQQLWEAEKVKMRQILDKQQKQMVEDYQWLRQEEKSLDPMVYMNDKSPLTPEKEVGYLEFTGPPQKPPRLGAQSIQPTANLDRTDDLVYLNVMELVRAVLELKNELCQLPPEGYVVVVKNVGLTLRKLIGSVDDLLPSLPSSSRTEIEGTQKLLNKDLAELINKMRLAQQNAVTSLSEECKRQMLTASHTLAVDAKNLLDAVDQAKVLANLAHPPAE
# tolC growth inh – growth inhibitors of E. coli tolC mutant, primary screen, strain BW25113 ΔtolC::kan, 384-well; actives 2.2% (n = 65,000); growth inhibition, % at 10 µM (by protocol); OD615;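 active means growth inhibition at or above a cutoff equal to the mean over every tested compound plus 3 SD, cut at about 60% in these data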;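 further: growth measured after 20 h incubation at 37 °C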
#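 Assay system: tolC-deleted E. coli BW25113. Medium: kanamycin-containing LB broth (50 µg/mL). Dosing: 10 µM final, single dose. Timing: bacterial growth with compound for 20 h at 37 °C. Detection: A615 absorbance measurement. Read-out basis: growth inhibition in percent.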
# PostGolgi ctrl – growth inhibition of yeast control strain, primary screen, counter-screen for post-Golgi transport modulator project; actives 5% (n = 98,000); inhibition, % at 10 µM; efflux-deficient yeast background strain, growth absorbance A615, 16 h; AID 738, 2007
# Ecoli WT expand – growth inhibitors of wild-type E. coli, primary screen, strain BW25113, expanded library, OD600 | growth inhibition, % at 100 µM | actives 0.15% (n = 98,000) | AID 710, 2007 | OD600 absorbance;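 active means growth inhibition above about 50% at one test dose, limit read from the data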;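 further: growth measured after 20 h incubation at 37 °C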
# An asterisk follows results filed as active; . = no result given. An excerpt weighted towards active compounds, which were near 8.7% of everything screened. Unless noted, no stated cut-off is given here; in the data, active means inhibition above about 30%; inactive means the rest.
SMILES,Cav3 T inh,PostGolgi yeast,PTK2B oligo ant,tolC growth inh,PostGolgi ctrl,Ecoli WT expand
O=C1CC(N2CCN(S(=O)(=O)c3cccc(C(F)(F)F)c3)CC2)C(=O)N1Cc1ccccc1 (configuration not stated),-1.72,2.9,1.31,8.5,6.3,-7.0
O=C(CSc1nc2ccccc2o1)NC(=O)NCc1ccccc1,-6.52*,5.5,-0.4,.,10.6,-1.0
CCCCS(=O)(=O)/C=C\C=C/S(=O)(=O)CCCC,.,94.1*,0.13,10.9,27.1,31.0
O=C(CCC1COc2ccccc2O1)Nc1ccc(Cl)cn1 (configuration not stated),-5.9*,-6.5,0.89,17.8,16.0,2.0
N#Cc1c(-c2ccc(Cl)cc2Cl)nc2n(c1=O)CCS2,-0.936,-5.2,-0.96,14.6,32.1*,6.0
Cc1ccc2nc(SCC(=O)Nc3cc(C(F)(F)F)ccc3N3CCOCC3)[nH]c2c1,-1.07,-6.4,-3.55*,.,2.2,-3.0
CC(=O)N1N=C(c2ccco2)CC1c1ccc(C)cc1 (configuration not stated),.,.,0.48,.,.,.
CCOC(=O)c1[nH]c2ccc(F)cc2c1NC(=O)c1cc(OC)c(OC)c(OC)c1,.,-10.4,-0.56,3.2,30.0*,3.0
Cc1c(C(=O)Nc2cccc3cccnc23)oc2ccccc12,0.126,1.1,0.14,-12.4,-6.9,-13.0
COc1cccc(C2NC(=O)NC(O)(C(F)(F)F)C2C(=O)c2cccnc2)c1OC (configuration not stated),1.29,18.2,0.1,-2.2,-6.2,8.0
O=C(COC(=O)c1n[nH]c2ccccc12)NC(=O)NC1CCCCC1,-0.146,-4.5,-2.22,2.0,3.4,-6.0
CCOC(=O)c1sc(Nc2ccc(C)cc2C)nc1C,-3,4.1,-2.82,.,52.0*,10.0
Cc1cccc(N(CC(=O)N/N=C/c2cc([N+](=O)[O-])ccc2Cl)S(C)(=O)=O)c1C,-5.51*,2.3,-0.64,.,-1.3,-1.0
CC(C)N(CCCNC(=O)C1CCN(S(=O)(=O)N2CCOCC2)CC1)Cc1ccccc1,.,-5.2,-0.5,-5.9,-2.7,-5.0
COCc1cc(=O)[nH]c(/N=C(\N)Nc2ccccc2C)n1,-0.0465,2.3,0.55,.,-2.6,-1.0
CCOc1ccc(C(=O)/C=C/c2ccccc2C(F)(F)F)cc1,0.0597,-7.0,-0.71,.,4.6,-1.0
Cc1ccccc1C(=O)N1CCN(c2ccc(NC(=O)CSc3ccc(Cl)cc3)cc2)CC1,-2.2,78.5*,-0.66,.,52.7*,-19.0
CCOc1ccc(NC(=O)CSCc2cnn(-c3ccccc3)c2-n2cccc2)cc1,-10.2*,-4.1,0.03,.,10.2,-17.0
O=C(NCc1ccc2[nH]c3c(c2c1)CCCC3)c1ccc(S(=O)(=O)N2CCOCC2)cc1,-0.295,.,.,.,.,.
COc1ccc(S(=O)(=O)n2cnc3cc(C)c(C)cc32)cc1C,0.252,1.3,1.81,77.5*,14.3,-1.0
N#Cc1nc(COc2ccccc2)oc1N1CCCC1,.,-3.3,-0.59,10.8,4.0,5.0
COc1ccc(S(=O)(=O)N(CC(=O)NCC2CCCO2)c2ccc(F)cc2)cc1OC (configuration not stated),1.25,-4.5,1.15,.,8.8,2.0
COc1ccc(S(=O)(=O)n2cnc3cc(C)c(C)cc32)cc1,-2.68,-5.8,0.52,46.5,4.7,12.0
CCc1ccc(NC(=O)C(C)Oc2nnc(-c3cccs3)c(-c3cccs3)n2)cc1 (configuration not stated),-4.41*,-4.0,-1.3,.,1.8,-10.0
Cc1ccc(S(=O)(=O)Nc2cc(C(=O)Nc3cc(C)cc(C)c3)ccc2Cl)cc1,-5.26*,-1.2,-0.38,.,36.8*,-3.0
SMILES,Cav3 T inh,PostGolgi yeast,PTK2B oligo ant,tolC growth inh,PostGolgi ctrl,Ecoli WT expand
COc1cccc(-n2c(=O)c3cc(OC)c(OC)cc3n(CC(=O)Nc3cc(C)[nH]n3)c2=O)c1,.,.,0.7,.,.,.
COC(=O)CN1C(=O)Nc2ccc(Br)cc2C1c1ccccc1Cl (configuration not stated),-3.47,-9.3,-1.5,.,33.4*,-2.0
CCOC(=O)Cn1c(=O)n(Cc2ccco2)c(=O)c2ccc(C(=O)NCCc3ccccc3)cc21,-4.57*,-2.0,0.45,40.8,12.0,-16.0
O=C(/C=C/c1cccnc1)c1ccc(NC(=O)c2cccc(Br)c2)cc1,2.08,-5.1,-0.61,.,40.0*,0.0
Cc1nn(-c2ccc(Cl)cc2Cl)c(=O)c2ccccc12,0.507,.,0.72,.,.,.
Cc1cc(C)nc(NS(=O)(=O)c2ccc(NC(=O)c3cccs3)cc2)n1,.,0.9,0.02,1.2,1.3,-5.0
CCN(CC)C(=O)C1CCCN(C(=O)Nc2ccccc2)C1 (configuration not stated),0.391,7.4,1.85,.,12.3,5.0
Cn1c(-n2c(CCN3C(=O)c4ccccc4C3=O)nc3ccccc3c2=O)nc2ccccc21,.,.,.,23.6,.,.
CCc1ccc(-c2nc(CN3CCC(C(=O)NCCN(CC)c4ccccc4)CC3)c(C)o2)cc1,-7.5*,-1.9,-1.31,32.1,23.5,12.0
COc1cccc(N(CC(=O)Nc2ccc3c(c2)OCO3)S(=O)(=O)c2ccccc2)c1,1.08,-0.6,-3.07*,.,0.3,-8.0
NC(=O)C(c1ccc(Cl)cc1Cl)c1ncc(C(F)(F)F)cc1Cl (configuration not stated),-1.1,19.3,-0.12,.,9.0,10.0
CC1(c2ccc(OC(F)F)cc2)NC(=O)N(CC(=O)Nc2ccc3c(c2)OCO3)C1=O (configuration not stated),1.62,4.9,-0.28,19.9,0.3,-2.0
CC(=O)Nc1ccc(Sc2ncccc2C(=O)Nc2ccc(F)cc2)cn1,1.12,-1.3,-0.43,.,10.7,-9.0
Clc1ccc(-c2nnc(NC3=NCCCCC3)o2)cc1,0.84,-8.9,-0.27,-6.7,30.5*,1.0
COc1cccc(/C=N/NC(=O)c2ccccc2N(Cc2ccccc2)S(=O)(=O)c2ccccc2)c1OC,.,1.0,-2.69,.,19.2,-18.0
c1ccc(C(c2ccccc2)N2CCN(c3nc4ccccc4n4cnnc34)CC2)cc1,-3,15.2,.,.,29.0,0.0
O=C(Cc1ccccc1)Nc1nc(-c2cccs2)cs1,-2.7,-7.6,-1.19,39.9,-1.4,2.0
Cc1cc(C)c2c(c1)-c1cc(C)nn1C(c1ccc3c(c1)OCO3)N2 (configuration not stated),-1.31,16.0,0.23,26.9,46.7*,-11.0
COc1ccc(OCc2nnc(SCC(=O)N3c4ccccc4Sc4ccc(Cl)cc43)o2)cc1,-4.45*,-1.4,-0.11,.,6.8,-19.0
Clc1ccc(Cn2ncc3c(NCc4ccco4)ncnc32)c(Cl)c1,-5.78*,6.2,.,68.4*,39.3*,2.0
Cn1c(=O)c2c(ncn2CC(=O)OCc2ccccc2)n(C)c1=O,0.147,-2.0,0.89,-6.9,5.9,-7.0
O=C(Nc1ccc2oc(-c3ccccc3F)nc2c1)c1ccc2c(c1)OCCO2,-0.158,6.7,-3.14*,55.6,28.1,-13.0
CC(=O)CC1(O)C(=O)N(Cc2ccccc2)c2ccccc21 (configuration not stated),0.579,-1.7,0.28,.,9.6,6.0
O=C(CN(C1CC1)S(=O)(=O)c1ccc(S(=O)(=O)NC2CCCCC2)cc1)Nc1ccccc1,-11.7*,1.0,-1.69,82.9*,7.5,-12.0
COc1ccc([N+](=O)[O-])cc1N(CC(O)CN(CC(C)C)CC(C)C)S(=O)(=O)c1ccccc1 (configuration not stated),-3.86*,-2.3,-1.3,.,-1.1,-4.0

# Assay outcomes from PubChem BioAssay.
